This is a sample that favours compounds with a hit; in the whole collection about 1.9% have one here.
Autophagy mod = modulators of autophagy; 0.98% of 190,000 active; MEF GFP-LC3 puncta imaging; test concentration mostly 10 µM; calls only at 10 µM (by protocol);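 active = percentage of spot-positive cells more than 3 SD above its plate mean, without a fluorescence outlier flag or 80% toxicity; inconclusive = no clear call, values can overlap the other calls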;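 note: spot-positive cell cutoff set from DMSO-treated cells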
bCat nuc transl = modulators of beta-catenin nuclear translocation. HeLa beta-catenin nuclear translocation, immunofluorescence imaging. nuclear translocation activity, % at 5 µM. 0.3% of 190,000 active. AID 1665;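 active = nuclear translocation activity above 50% at 5 µM, with a well cell count of 50 or more; inconclusive = wells under 50 cells across six images, flagged as toxic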;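 note: per-cell ratio of nuclear to cytoplasmic median beta-catenin stain intensity; plate controls were DMSO negative control for no effect and GSK-3 inhibitor IX positive control for full effect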
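Test system: human HeLa cell line; Doses: 5 µM primary, 0.02–20 µM confirmation; Incubation: 24 h compound exposure, 37°C; Detection: beta-catenin immunofluorescence imaging with DAPI; Read-out: beta-catenin nuclear/cytoplasmic ratio, % activation.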
Ins promoter up = MIN6 insulin promoter up-regulation; MIN6 insulin promoter-GFP reporter, high-content imaging; hits give high values; z-score at 5 µM; 0.3% of 190,000 active;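 active = z-score above 3 at 5 µM with at least 500 cells counted in the well; inconclusive = wells under 500 cells, flagged as cytotoxic or low count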
MT stabilizer = stabilizes microtubules in HeLa cells; HeLa tubulin immunostaining HCS, 24 h; share of cells brighter than vehicle mean+2SD; % tubulin-high responders, % at 10 µM; 0.83% of 200,000 active;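 active = plate Z-score above 3 for both tubulin-high and condensed-nucleus cell shares, with cell loss under 80%, at 10 µM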;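 note: anti alpha tubulin signal scored within the nucleus-defined area of each cell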
* marks the source's active call; other numbers are inactive results; i = inactive; ? = inconclusive; . = no result given; + = active, no number.

SMILES | Autophagy mod | bCat nuc transl | Ins promoter up | MT stabilizer
NS(=O)(=O)c1ccc(O)c(NC(=O)c2ccc([N+](=O)[O-])o2)c1 | . | -0.4 | 0.33 | .
COc1ccc(C(=O)/C(C#N)=N/Nc2ccc([N+](=O)[O-])cc2)cc1 | i | 20.3 | -2.12 | 12.2
O=C(COC(=O)c1ccco1)NCC1CCCO1 (stereo not drawn) | i | 0.2 | 3.04* | 1.6
Cn1cc(/C=C(\C#N)C(=O)Nc2cccc([N+](=O)[O-])c2)c2ccccc21 | + | 0.5 | . | 1.8
O=C(c1cccc2cccc(O)c12)N1CCCCC1 | + | 3.3 | -0.1 | 1.8
O=C(C1CCC(CNS(=O)(=O)c2cccc3cccnc23)CC1)N1CCc2ccccc21 (stereo not drawn) | + | . | ? | 5.9
O=c1[nH]c(CN2CCN(c3ccccc3)CC2)nc2scc(-c3ccccc3)c12 | i | . | 0.23 | 19.9*
CCOC(=O)c1ccc(NCCOC)c([N+](=O)[O-])c1 | + | -2.3 | -1.76 | 2.8
CCN1C(=O)CC2(C[N+]3(C)CCC2CC3)C1=O (stereo not drawn) | i | . | -0.41 | 1.5
O=C(CNC(=S)N(Cc1ccccc1)Cc1ccccc1F)NCc1ccccc1 | i | -2.8 | 0.38 | 2.4
Cc1ccc2c(c1)-c1c(ssc1=S)C(C)(C)N2C(=O)c1ccco1 | i | -1.9 | -0.88 | 36.8*
CCCCN(C)CCNC(=O)Cn1ncc2c(=O)oc3ccc(C)cc3c21 | i | . | 0.28 | 5.9
COc1ccc(NC(=O)Cc2c(Sc3ccccc3)c3ccccc3n2C)cc1 | i | -3.2 | -0.01 | 3.2
CNc1ccc(Br)cc(C(=O)/C=C/c2cccc(OC)c2)c1=O | i | 38.0 | . | 12.9*
CCN(CC)c1ccc(/C=C(/C#N)C(=O)NC(C)C)o1 | i | 0.8 | . | 2.1
Cc1ccc(S(=O)(=O)N(C)c2ccc3sc(C)nc3c2)cc1 | i | -2.2 | 0 | 18.1*
COc1ccc(C(=O)/C(C#N)=N/Nc2ccccc2[N+](=O)[O-])cc1 | i | 59.1* | -0.28 | 10.8
CCN(CC)c1ccc(/C=N/NC(=O)c2cccc(N3CCCC3=O)c2)cc1 | i | -0.4 | 1.17 | 1.8
Cc1ccc(S(=O)(=O)C(C#N)=C2N(C)c3ccccc3N2C)cc1 | + | -2.2 | -0.44 | 2.0
Cc1ccc(S(=O)(=O)N/N=C/c2ccc(O)c(O)c2)cc1[N+](=O)[O-] | i | 0.3 | -0.19 | 7.0
Cc1ccc(-c2nnc3n2N=C(c2ccc(Br)cc2)CS3)cc1 | i | 0.4 | 1.31 | 3.5
COCCCNC(=O)C1CCCN(S(C)(=O)=O)C1 (stereo not drawn) | i | -3.0 | 0.82 | 4.1
Nc1cc(=O)[nH]c(SCC(=O)Nc2nc3ccc([N+](=O)[O-])cc3s2)n1 | + | 1.2 | -0.15 | 1.5
COc1ccc(N2CCN(C(=O)c3cc4c(-c5cccc(OC)c5)nn(C)c4s3)CC2)cc1 | + | 0.2 | -1.36 | 3.9
O=C(COc1ccccc1-c1ccccc1)N/N=C/c1cccnc1 | i | 46.3 | 0.65 | 14.1*
SMILES | Autophagy mod | bCat nuc transl | Ins promoter up | MT stabilizer
C=CCn1c(SCC(=O)N(C)C)nc2cc(C(=O)O)ccc2c1=O | i | -2.8 | -0.02 | 4.7
Cc1ccc(Cl)cc1NC1=C/C(=N\S(=O)(=O)c2cccs2)c2ccccc2C1=O | i | . | -0.7 | 32.8*
Cc1cc(NC(=O)COC(=O)C(Cc2ccccc2)NC(=O)c2ccco2)no1 (stereo not drawn) | + | -8.0 | 1.73 | 1.6
CCOc1c(Cl)cc(CNCC(C)C)cc1Cl | i | . | . | 5.0
c1ccc2c(NCCCN3CCOCC3)c3ccccc3nc2c1 | + | 1.0 | -0.8 | 33.8*
Clc1ccc(-n2ncc3c(NCCCn4ccnc4)ncnc32)cc1 | i | -3.1 | -0.64 | 1.3
CC(=O)c1ccc(NC(=O)Nc2ccc3c(c2)nc(C)n3C)cc1 | + | 0.7 | 0.36 | 2.8
Cc1c(Br)cc(C(=O)OC2CCN(C)CC2)c(C)c1C | + | 2.3 | -1.49 | 3.2
COc1ccc(NC(=S)NC(=O)/C=C/c2ccco2)cc1 | i | 0.0 | -0.89 | 2.7
CCOC(=O)C1CCCN(Cc2cn[nH]c2-c2ccc(F)cc2F)C1 (stereo not drawn) | + | -1.4 | -0.15 | 3.2
COCC(=O)Nc1ccccc1-c1ccccc1 | i | -4.0 | 0.1 | 3.7
Cc1nc2ccccc2n1CC(=O)OCC(=O)Nc1ccc2c(c1)OCCO2 | i | -4.7 | -0.32 | 1.8
Cc1cc(=O)oc2cc(NC(=O)c3cc4ccccc4o3)ccc12 | + | -3.4 | . | 1.7
COc1cccc(C(=O)C2=NN(C(C)=O)CC2c2ccco2)c1 (stereo not drawn) | i | -1.1 | . | 1.4
Cc1c(-c2nc(N)nc(Nc3ccccc3)n2)oc2ccccc12 | i | -1.2 | -0.14 | 24.7*

Screening results: PubChem BioAssay, several laboratories
